Consider five compounds from ChEMBL document CHEMBL1157719, “1-Indol-1-yl-propan-2-ones and related heterocyclic compounds as dual inhibitors of cytosolic phospholipase A(2)alpha and fatty acid amide hydrolase” (Bioorg Med Chem, 2010).

Activity calls are given as the source filed them. The rule behind the calls is not given here.

Assay [1] addresses T1, Fatty-acid amide hydrolase 1 (Rattus norvegicus, UniProt P97612).
T1 sequence (P97612 whole entry): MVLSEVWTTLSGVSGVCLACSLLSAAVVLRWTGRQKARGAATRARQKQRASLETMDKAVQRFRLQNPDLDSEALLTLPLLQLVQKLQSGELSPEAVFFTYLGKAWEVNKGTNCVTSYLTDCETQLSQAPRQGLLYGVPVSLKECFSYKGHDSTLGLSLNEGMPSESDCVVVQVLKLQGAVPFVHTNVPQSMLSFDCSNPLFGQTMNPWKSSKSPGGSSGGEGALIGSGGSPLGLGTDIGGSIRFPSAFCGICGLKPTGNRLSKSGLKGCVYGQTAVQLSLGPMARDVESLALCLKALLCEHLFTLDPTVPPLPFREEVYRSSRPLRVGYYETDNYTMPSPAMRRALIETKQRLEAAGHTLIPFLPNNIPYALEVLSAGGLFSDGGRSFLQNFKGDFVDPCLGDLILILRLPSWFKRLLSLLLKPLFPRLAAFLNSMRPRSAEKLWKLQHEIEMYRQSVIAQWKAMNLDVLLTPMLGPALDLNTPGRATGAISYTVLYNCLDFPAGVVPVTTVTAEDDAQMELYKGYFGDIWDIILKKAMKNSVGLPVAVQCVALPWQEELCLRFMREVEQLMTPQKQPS
In words: Inhibition of FAAH from rat brain microsomes by RP-HPLC.

Assay [2] has as its target T2, Cytosolic phospholipase A2 (Homo sapiens) (UniProt P47712).
T2 sequence (whole entry): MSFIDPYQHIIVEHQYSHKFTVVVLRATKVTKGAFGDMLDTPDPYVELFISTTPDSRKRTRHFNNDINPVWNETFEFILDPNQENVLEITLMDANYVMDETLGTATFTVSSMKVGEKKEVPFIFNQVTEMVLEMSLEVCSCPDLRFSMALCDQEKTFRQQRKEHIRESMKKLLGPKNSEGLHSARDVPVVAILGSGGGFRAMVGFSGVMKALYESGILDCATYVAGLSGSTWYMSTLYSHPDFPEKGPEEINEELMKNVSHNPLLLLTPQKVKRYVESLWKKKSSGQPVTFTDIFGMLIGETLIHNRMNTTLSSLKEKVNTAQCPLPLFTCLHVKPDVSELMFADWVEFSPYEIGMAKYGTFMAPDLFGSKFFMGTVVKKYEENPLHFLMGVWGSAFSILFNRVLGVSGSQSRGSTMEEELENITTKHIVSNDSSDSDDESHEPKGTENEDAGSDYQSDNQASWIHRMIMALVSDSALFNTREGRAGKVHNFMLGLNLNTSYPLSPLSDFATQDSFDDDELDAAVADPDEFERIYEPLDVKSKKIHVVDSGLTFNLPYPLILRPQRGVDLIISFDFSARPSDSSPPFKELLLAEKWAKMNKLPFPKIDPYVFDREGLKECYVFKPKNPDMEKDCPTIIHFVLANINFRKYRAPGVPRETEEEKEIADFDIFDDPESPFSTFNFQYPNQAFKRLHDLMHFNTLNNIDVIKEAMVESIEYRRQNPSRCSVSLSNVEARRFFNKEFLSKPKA
In words: Inhibition of cPLA2 from human platelets at 10 uM by RP-HPLC. Put shortly: (§1)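 cPLA2α purified from human platelets; substrate sonicated covesicles of SAPC 200 μM and 1,2-dioleoyl-sn-glycerol 100 μM. Reaction 60 min, stopped with acetonitrile/methanol/0.1 M EDTA-Na2 containing 4-undecyloxybenzoic acid internal standard and NDGA. Arachidonic acid released measured by RP-HPLC, UV 200 nm, after solid-phase extraction, with vs without inhibitor; max 10 μM. IC50 means of at least two independent determinations.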

A short description of assay [3]: inhibition of MAGL up to 10 uM. In outline:
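MAGL set up like the FAAH assay, using pyrene-labelled substrate 1,3-dihydroxypropan-2-yl 4-pyren-1-ylbutanoate; product measured by RP-HPLC with fluorescence detection; highest test concentration 10 μM.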

Assay [4] concerns the target T3, Cytosolic phospholipase A2 (Homo sapiens, UniProt P47712).
T3 sequence (P47712 whole entry): T2 sequence (whole entry)
In words: Inhibition of cPLA2 from human platelets by RP-HPLC. In outline: as §1

The target in assay [5] is T4, Fatty-acid amide hydrolase 1 (Rattus norvegicus) (UniProt P97612).
T4 sequence (whole entry): T1 sequence (P97612 whole entry)
In words: Inhibition of FAAH from rat brain microsomes at 10 uM by RP-HPLC. Put shortly:
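Rat brain microsomes as FAAH source; substrate N-(2-hydroxyethyl)-4-pyren-1-ylbutanamide 100 μM solubilized with Triton X-100 0.2%. Incubated 45 min, then stopped with acetonitrile/methanol plus internal standard 6-pyren-1-ylhexanoic acid. Released 4-pyren-1-ylbutanoic acid quantified directly by RP-HPLC with fluorescence (ex 340, em 380 nm), with vs without inhibitor. Inhibitor max 10 μM; IC50 means of at least two independent determinations.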

The IC50 is the concentration at which inhibition is half-maximal. Lower therefore signals higher potency. A word on the inhibition: it is the percentage by which the read-out fell short of the control. For `CCCCCCCCc1ccc(OCC(=O)Cn2cnc3ccccc32)cc1`, the 50% inhibitory concentration (IC50) in assay [1] was 1 µM; in assay [4], over 10 µM. For the same compound, the inhibition in assay [2] amounted to 36%. Moreover, in assay [3], the inhibition entry was “inactive”.
Take `CCCCCCCCc1ccc(OCC(=O)Cn2ccc3cc(OC)ccc32)cc1`: the inhibition in assay [5] was 22%. This compound yielded an IC50 in assay [1] of over 10 µM. The inhibition entry in assay [2] and in assay [3] was “inactive” each time.
`CCCCCCCCc1ccc(OCC(=O)Cn2cncc2C(=O)O)cc1`: the inhibition entry in assay [5] and in assay [3] was “inactive” throughout. In addition, the inhibition in assay [2] was 18%. Besides, the IC50 in assay [4] is over 10 µM.
`CCCCCCCCc1ccc(OCC(=O)Cn2nccc2C(=O)O)cc1`: the inhibition result in assay [5] and in assay [3] was “inactive” in each case. Also, the inhibition in assay [2] is 21%. Further, the IC50 in assay [4] is over 10 µM.
As to `CCCCCCCCc1ccc(OCC(=O)Cn2cccn2)cc1`, the IC50 in assay [1] is 2 µM; in assay [4], over 10 µM. Besides, the inhibition in assay [2] turned out to be 43%. For the same compound, the inhibition result in assay [3] was “inactive”.
